The results in this text go back to ChEMBL document CHEMBL1148452, “Fluoroartemisinin: trifluoromethyl analogues of artemether and artesunate” (J Med Chem, 2004).

Values joined by “and” are separate entries in the source; they are usually repeats but may differ in a detail not shown here. Equal values may be shown once.

In one series the test system is Plasmodium falciparum. Kind of series: In vitro antimalarial activity against Plasmodium falciparum FCB1. In kind it is functional, organism-based. Summed up: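 P. falciparum FCB1 (chloroquine-resistant) cultured continuously in human erythrocytes. Ring-synchronized cultures at 1% parasitemia and 1% final hematocrit were exposed to serial dilutions, with methanol or DMSO ≤0.1%. Cultures received [3H]-hypoxanthine and were incubated 48 h at 37 °C. Incorporated radioactivity was compared with drug-free controls, and IC50 was taken by nonlinear regression of log(dose)-response. Mean of three experiments.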

The test system of series [1] is Mus musculus. Nature of the series: (§1) Percentage uM/kg). In kind it is functional. Also noted: concentration or dose not given beside the values. Summed up:
(§2)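 Female ICR (CD-1) mice (18–20 g) infected with P. berghei NK 173, following Peters' 4-day test. Dosing was intraperitoneal for 4 days, with four to five mice per group. Parasitemia was counted and inhibition calculated against infected untreated controls. Survey dose 35.5 μmol/kg. ED50/ED90 came from doses of 0.5–10 mg/kg, with parasitemia read on day 4.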

The subject of series [2] is Mus musculus. The description is as §1. In kind it is functional. Summed up:
as §2

The test system of series [3] is Mus musculus. The description is as §1. In kind it is functional. Summed up:
as §2
This is another data set of the same source.

Series [4] relates to Mus musculus. Described as §1. In kind it is functional. Put shortly:
as §2
The source holds these as a separate data set.

Series [5] relates to Mus musculus. The description is as §1. In kind it is functional. Summed up: as §2
This is another data set of the same source.

A short description of series [6]: Plasmatic Half-life after intravenous administration to rat. The settings on record: plasma. In kind it is ADME, organism-based.
The nature of series [7]: Half-life at pH 1. In kind it is ADME. To be noted: buffer.
Series [8] relates to Mus musculus. Kind of series: In vivo antimalarial activity against Plasmodium berghei NK 173 infected mice (Mus musculus) administered i.p. at the end of 4 day. In kind it is functional. Put shortly: as §2
Series [9] relates to Mus musculus. Nature of the series: (§3) In vivo antimalarial activity against Plasmodium berghei NK173 infected mice (Mus musculus) administered intraperitoneal. at the end of 4 day. In kind it is functional. To be noted: ip, 96 h. Put shortly: as §2
For series [10], the system named is Mus musculus. The series is described as §1. In kind it is functional. Summed up:
as §2
This is another data set of the same source.

The subject of series [11] is Mus musculus. The description is as §3. In kind it is functional. Summed up: (§4)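 Female ICR (CD-1) mice (18–20 g), 4–5 per group, infected with P. berghei NK 173 and dosed intraperitoneally for 4 days at 0.5 to 10 mg/kg (Peters protocol). Parasitemia was counted at day 4, and inhibition was calculated against infected untreated controls. ED50 and ED90 were derived from these counts.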

Series [12] has as its system Mus musculus. Kind of series: In vivo antimalarial activity against Plasmodium berghei NK173 infected mice (Mus musculus) administered intraperitoneally. at the end of 4 day. In kind it is functional. To be noted: ip, 96 h. Put shortly: as §4
The mark [13] stands for this setting: Mus musculus, ip, 96 h, read-out: ED90.

In the series on Plasmodium falciparum, `C[C@@H]1CC[C@H]2[C@@H](C)[C@](OCC(=O)O)(C(F)(F)F)OC3O[C@]4(C)CC[C@@H]1[C@]32OO4` (some centres undefined) had an IC50 of 30.4 nM. For the same compound, the Parasitemia in the series on Mus musculus [1] is 47.5%.
As to `C[C@@H]1CCC2[C@@H](C)[C@](OO)(C(F)(F)F)OC3O[C@]4(C)CCC1[C@]32OO4` (some centres undefined), the IC50 in the series with Plasmodium falciparum is 13.2 nM. The Parasitemia amounted to 36.8% in the series with Mus musculus [2], 41.7% in the series with Mus musculus [3], 28.3% in the series on Mus musculus [4] and 5.5% with Mus musculus [1].
In the series with Plasmodium falciparum, `C[C@@H]1CC[C@H]2[C@@H](C)[C@](O)(C(F)(F)F)O[C@@H]3O[C@]4(C)CC[C@@H]1[C@]32OO4` registered an IC50 of 9.4 nM. For the same compound, the values for the Parasitemia with Mus musculus [5], in the series on Mus musculus [4] and in the series with Mus musculus [1] were 22.1%, 10.7% and 4%, respectively. For the same compound, in [6], the half-life is 1.43 h.
For `C[C@@H]1CCC2[C@@H](C)[C@](OCC(F)(F)F)(C(F)(F)F)OC3O[C@]4(C)CCC1[C@]32OO4` (some centres undefined), the IC50 in the series on Plasmodium falciparum came out at 8.3 nM. The Parasitemia in the series with Mus musculus [4] and in the series with Mus musculus [1] was 0% in each case. The same compound gave a half-life in [7] of 215 h.
The compound `CO[C@@]1(C(F)(F)F)OC2O[C@]3(C)CCC4[C@H](C)CCC([C@H]1C)[C@@]24OO3` (some centres undefined) yielded an IC50 in the series on Plasmodium falciparum of 0.8 nM. In addition, the Parasitemia in the series on Mus musculus [5], in the series on Mus musculus [4], in the series with Mus musculus [10] and in the series on Mus musculus [1] was 0% in each case. In addition, the values for the ED90 with Mus musculus [8] and in the series on Mus musculus [8] (setting [13]) were 17.5 µM/kg and 6.4 mg/kg, respectively. In addition, in the series on Mus musculus [9], the ED50 was 1.25 mg/kg and 3.4 µmol/kg. Moreover, the half-life in series [7] was 660 h.
Turning to `C[C@@H]1CC[C@H]2[C@@H](C)[C@](OCC=O)(C(F)(F)F)OC3O[C@]4(C)CC[C@@H]1[C@]32OO4` (some centres undefined), the concentration for half-maximal inhibition (IC50) with Plasmodium falciparum amounted to 21.4 nM. Further, the Parasitemia was 46.8% with Mus musculus [2]; 26.8% in the series with Mus musculus [3]; 7.8% with Mus musculus [4]; 29.6% with Mus musculus [10]; 0.2% with Mus musculus [1].
As for `CCO[C@@]1(C(F)(F)F)OC2O[C@]3(C)CCC4[C@H](C)CCC([C@H]1C)[C@@]24OO3` (some centres undefined), half-maximal inhibition in the series on Plasmodium falciparum (IC50) was put at 3.3 nM. In addition, the Parasitemia was 0% in the series with Mus musculus [5], 0% with Mus musculus [4], 3.8% in the series on Mus musculus [10] and 0% in the series on Mus musculus [1]. The compound also showed a half-life in [7] of 500 h.
Compound `C[C@@H]1CCC2[C@@H](C)[C@@H](O)OC3O[C@]4(C)CCC1[C@]32OO4` (some centres undefined) returned a half-life in [6] of 0.438 h.
For the compound `COC1O[C@@H]2O[C@]3(C)CCC4[C@H](C)CCC([C@H]1C)[C@]42OO3` (some centres undefined), the IC50 in the series on Plasmodium falciparum is 3.5 nM. The ED90 in the series with Mus musculus [11] came to 28.5 µM/kg; in the series on Mus musculus [11] (setting [13]) it was 8.5 mg/kg. Moreover, the Parasitemia in the series with Mus musculus [2] amounted to 48.1%; in the series on Mus musculus [3], 39.2%; with Mus musculus [4], 5.5%; with Mus musculus [1] it was 2.2%. The ED50 in the series with Mus musculus [12] is 2.5 mg/kg and 8.4 µmol/kg.
Compound `C[C@@H]1CC[C@H]2[C@@H](C)[C@](OCC(O)CO)(C(F)(F)F)OC3O[C@]4(C)CC[C@@H]1[C@]32OO4` (some centres undefined) gave an IC50 in the series with Plasmodium falciparum of 0.9 nM. Further, the Parasitemia in the series with Mus musculus [5] amounted to 46.3%; with Mus musculus [3] it was 28.8%; with Mus musculus [4], 12.1%; with Mus musculus [1], 2.1%.
For `C[C@@H]1CC[C@H]2[C@@H](C)[C@](OCc3ccc(C(=O)[O-])cc3)(C(F)(F)F)OC3O[C@]4(C)CC[C@@H]1[C@]32OO4.[Na+]` (some centres undefined), the IC50 in the series on Plasmodium falciparum was found to be 10.6 nM. The Parasitemia came out at 25.6% with Mus musculus [2], 34.9% in the series with Mus musculus [3], 26.8% in the series on Mus musculus [4] and 25.9% in the series with Mus musculus [1]. In [7], this compound had a half-life of 680 h.
Compound `COc1ccc(N[C@@]2(C(F)(F)F)OC3O[C@]4(C)CCC5[C@H](C)CCC([C@H]2C)[C@@]35OO4)cc1` (some centres undefined) had an IC50 in the series with Plasmodium falciparum of 12.3 nM. Further, the Parasitemia turned out to be 8.1% in the series with Mus musculus [2]; 0.1% in the series on Mus musculus [3]; 0% in the series with Mus musculus [4]; 0% with Mus musculus [10]; 0% in the series on Mus musculus [1]. The same compound had a half-life in series [7] of 30 h.
